We go through two compounds from ChEMBL document CHEMBL2346582, “Guanidino anthrathiophenediones as G-quadruplex binders: uptake, intracellular localization, and anti-Harvey-Ras gene activity in bladder cancer cells” (J Med Chem, 2013).

Activity calls are given as the source filed them. The rule behind the calls is not given here.

In series [1] the test system is T-24. The experiment in a line: Cellular uptake in human T24 cells assessed as accumulation in nucleoplasm at 2.5 uM after 2 hrs by propidium iodide staining-based confocal microscopic analysis. The settings on record: t-24, 2 h. It is filed as ADME, cell-based. Summed up: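 T24 cells plated (3 × 10^5) on coverslips and treated after 24 h with 2.5 μM ligand for 2 h. Fixed in 3% paraformaldehyde and permeabilized with Triton X-100. Cytoplasm immunostained for DRP1 with FITC secondary; nuclei stained with propidium iodide plus RNase A. Ligand red fluorescence excited at 543 nm; confocal Z-sections at 2 μm intervals.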

For series [2], the species on record is Homo sapiens. In words: Thermal stabilization of human telomeric G-quadruplex FAM-TTAGGGTTAGGGTTAGGGTTAGGG-TAMRA DNA assessed as melting temperature at 1:5 DNA:ligand ratio by FRET assay. Summed up:
(§1)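 Telomeric quadruplex (TTAGGG)4, 200 nM, dual-labelled, in 100 mM KCl, Tris-HCl buffer. Melted with ligand at r = 1, 2, 3, 4 or 5 ([ligand]/[quadruplex]). Samples equilibrated 5 min at 20 °C, then heated in 1 °C/min steps to 95 °C; TM read from the donor/acceptor emission.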

The species entered for series [3] is Homo sapiens. In words: Thermal stabilization of human telomeric G-quadruplex FAM-TTAGGGTTAGGGTTAGGGTTAGGG-TAMRA DNA assessed as melting temperature at 1:4 DNA:ligand ratio by FRET assay. Summed up: as §1
The species entered for series [4] is Homo sapiens. The experiment in a line: Thermal stabilization of human telomeric G-quadruplex FAM-TTAGGGTTAGGGTTAGGGTTAGGG-TAMRA DNA assessed as melting temperature at 1:3 DNA:ligand ratio by FRET assay. Summed up: as §1
For series [5], the species on record is Homo sapiens. The experiment in a line: Thermal stabilization of human telomeric G-quadruplex FAM-TTAGGGTTAGGGTTAGGGTTAGGG-TAMRA DNA assessed as melting temperature at 1:2 DNA:ligand ratio by FRET assay. Summed up:
as §1

The species entered for series [6] is Homo sapiens. In words: Thermal stabilization of human telomeric G-quadruplex FAM-TTAGGGTTAGGGTTAGGGTTAGGG-TAMRA DNA assessed as melting temperature at 1:1 DNA:ligand ratio by FRET assay. A digest of the protocol: as §1
Series [7] deals with T-24. In words: Binding affinity to HRAS G-quadruplex DNA in human T24 cells assessed as reduction in p21HRAS level at 5 uM by immunoblotting analysis relative to control. On the technique in general: A western blot detects proteins with antibodies after separation by electrophoresis.
The test system of series [8] is HEK293. The experiment in a line: Cellular uptake in human HEK293 cells at 0.5 to 10 uM after 10 mins to 8 hrs by flow cytometric analysis. Format: ADME, cell-based. The conditions noted are these: hek293, 10 µM. A digest of the protocol: (§2)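 Flow cytometric uptake of 10 μM ligand over time (15 min, 1, 2, 6, 8 h; T24, and up to 8 h in NIH 3T3 and 293). Cells plated at 5 × 10^4 per well the day before. Ligand fluorescence detected in FL3 (680 nm), at least 10,000 cells acquired.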
On the technique in general: A flow cytometer gives signals particle by particle.

The subject of series [9] is HEK293. The experiment in a line: Cellular uptake in human HEK293 cells at 0.5 to 10 uM after 8 hrs by flow cytometric analysis. Format: ADME, cell-based. The conditions noted are these: hek293, 8 h. Summed up:
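Cells plated at 5 × 10^4 per well and treated next day with ligand at […] for 8 h. Then trypsinized, resuspended in PBS and analysed by flow cytometry (488 nm excitation, FL3 680 nm, log scale), at least 10,000 cells per sample. Uptake read from intrinsic ligand red fluorescence.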

Series [10] relates to T-24. In words: Cellular uptake in human T24 cells at 0.5 to 10 uM after 10 mins to 8 hrs by flow cytometric analysis. Format: ADME, cell-based. The conditions noted are these: t-24, 10 µM. A digest of the protocol: as §2
Series [11] is filed under the species Homo sapiens. The experiment in a line: Binding affinity to 32mer duplex DNA (unknown origin) at 5 uM by UV-vis titration.

With `N=C(N)NCCCCNc1c2c(c(NCCCCNC(=N)N)c3sccc13)C(=O)c1ccccc1C2=O`, the Drug uptake entry in series [1] is “Active”. Besides, the Tm was determined as 83.7 °C in series [2]; 81.1 °C in [3]; 79.1 °C in [4]; 76.3 °C in series [5]; 58.5 °C in series [6]. The outcome in series [7] was Active.

`N=C(N)NCCNc1c2c(c(NCCNC(=N)N)c3sccc13)C(=O)c1ccccc1C2=O`: the Drug uptake result in series [8], in series [9] and in [10] was “Active” throughout. The result in series [11] and in series [7] was Active.
